# Results: ChEMBL document CHEMBL2021842, “COMPARE analysis of the toxicity of an iminoquinone derivative of the imidazo[5,4-f]benzimidazoles with NAD(P)H:quinone oxidoreductase 1 (NQO1) activity and computational docking of quinones as NQO1 substrates” (Bioorg Med Chem, 2012)
# Assays:
# Assay type in all cases: functional
# NCI-H322M [1] = assay: Growth inhibition of human NCI-H322M cells assessed as cell growth at 10 uM relative to untreated control; settings: read-out: Activity
# How it was run: (§1)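 First stage of the NCI DTP 60 human tumour cell-line screen. Cells were exposed to a single dose of 10 µM. Output is reported as growth % relative to control.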
# SK-MEL-5 = assay: Growth inhibition of human SK-MEL-5 cells
# How it was run: (§2)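 Part of the NCI DTP 60-cell-line panel. After the single-dose stage, cells were tested at five doses. Read-out is the GI50, the concentration giving 50% inhibition of cell growth, derived for each cell line.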
# MOLT-4 [2] = assay: Growth inhibition of human MOLT4 cells; how it was run: as §2
# TK-10 = assay: Growth inhibition of human TK10 cells assessed as cell growth at 10 uM relative to untreated control; settings: read-out: Activity
# How it was run: (§3)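 This is the first stage of the NCI DTP 60-human-tumour-cell-line screen, covering nine tissue types. Cells receive a single dose of the test compound, and the output is reported as mean growth %.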
# SNB-75 [3] = assay: Growth inhibition of human SNB75 cells assessed as cell growth at 10 uM relative to untreated control; settings: read-out: Activity; how it was run: as §3
# SK-MEL-2 [4] = assay: Growth inhibition of human SK-MEL-2 cells assessed as cell growth at 10 uM relative to untreated control; settings: read-out: Activity; how it was run: as §1
# SK-MEL-2 [5] = assay: Growth inhibition of human SK-MEL-2 cells; how it was run: as §2
# SNB-75 [6] = assay: Growth inhibition of human SNB75 cells
# How it was run: (§4)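 This is the second, five-dose stage of the NCI DTP 60-cell-line screen. GI50 is the concentration that inhibits cell growth by 50%, derived for each cell line.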
# SF-268 = assay: Growth inhibition of human SF268 cells assessed as cell growth at 10 uM relative to untreated control; settings: read-out: Activity; how it was run: as §1
# OVCAR-4 = assay: Growth inhibition of human OVCAR4 cells; how it was run: as §2
# SF-295 [7] = assay: Growth inhibition of human SF295 cells assessed as cell growth at 10 uM relative to untreated control; settings: read-out: Activity; how it was run: as §1
# Malme-3M [8] = assay: Growth inhibition of human MALME-3M cells
# How it was run: (§5)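 NCI DTP 60-cell-line screen, second stage: five-dose testing across the human tumour panel. GI₅₀ taken as the concentration needed to inhibit cell growth by 50% in each cell line.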
# SF-539 [9] = assay: Growth inhibition of human SF539 cells; how it was run: as §2
# HOP-92 = assay: Growth inhibition of human HOP92 cells; how it was run: as §5
# NCI-H460 [10] = assay: Growth inhibition of human NCI-H460 cells; how it was run: as §2
# SK-OV-3 = assay: Growth inhibition of human SKOV3 cells assessed as cell growth at 10 uM relative to untreated control; settings: read-out: Activity; how it was run: as §1
# NCI-H460 [11] = assay: Growth inhibition of human NCI-H460 cells assessed as cell growth at 10 uM relative to untreated control; settings: read-out: Activity; how it was run: as §1
# HT-29 [12] = assay: Growth inhibition of human HT-29 cells assessed as cell growth at 10 uM relative to untreated control; settings: read-out: Activity
# How it was run: (§6)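 NCI DTP 60-cell-line screen, first stage: a single 10 µM dose of compound given to the human tumour panel. Result reported as percent growth relative to control, on a mean growth graph.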
# OVCAR-3 [13] = assay: Growth inhibition of human OVCAR3 cells assessed as cell growth at 10 uM relative to untreated control; settings: read-out: Activity; how it was run: as §1
# CCRF-CEM [14] = assay: Growth inhibition of human CCRF-CEM cells assessed as cell growth at 10 uM relative to untreated control; settings: read-out: Activity; how it was run: as §6
# T47D = assay: Growth inhibition of human T47D cells; how it was run: as §4
# OVCAR-8 = assay: Growth inhibition of human OVCAR8 cells; how it was run: as §2
# SNB-19 [15] = assay: Growth inhibition of human SNB19 cells assessed as cell growth at 10 uM relative to untreated control; settings: read-out: Activity; how it was run: as §3
# PC-3 = assay: Growth inhibition of human PC3 cells; how it was run: as §2
# MOLT-4 [16] = assay: Growth inhibition of human MOLT4 cells assessed as cell growth at 10 uM relative to untreated control; settings: read-out: Activity; how it was run: as §1
# A549 = assay: Growth inhibition of human A549 cells; how it was run: as §5
# SNB-19 [17] = assay: Growth inhibition of human SNB19 cells; how it was run: as §4
# IGROV-1 = assay: Growth inhibition of human IGROV1 cells; how it was run: as §5
# M14 = assay: Growth inhibition of human M14 cells; how it was run: as §5
# HT-29 [18] = assay: Growth inhibition of human HT-29 cells; how it was run: as §5
# HOP-62 = assay: Growth inhibition of human HOP62 cells; how it was run: as §5
# CCRF-CEM [19] = assay: Growth inhibition of human CCRF-CEM cells; how it was run: as §5
# NCI-H322M [20] = assay: Growth inhibition of human NCI-H322M cells; how it was run: as §2
# RXF 393 = assay: Growth inhibition of human RXF393 cells assessed as cell growth at 10 uM relative to untreated control; settings: read-out: Activity; how it was run: as §1
# UO-31 [21] = assay: Growth inhibition of human UO31 cells assessed as cell growth at 10 uM relative to untreated control; settings: read-out: Activity; how it was run: as §3
# SF-295 [22] = assay: Growth inhibition of human SF295 cells; how it was run: as §2
# MDA-MB-231 = assay: Growth inhibition of human MDA-MB-231 cells assessed as cell growth at 10 uM relative to untreated control; settings: read-out: Activity; how it was run: as §1
# SF-539 [23] = assay: Growth inhibition of human SF539 cells assessed as cell growth at 10 uM relative to untreated control; settings: read-out: Activity; how it was run: as §1
# KM12 = assay: Growth inhibition of human KM12 cells assessed as cell growth at 10 uM relative to untreated control; settings: read-out: Activity; how it was run: as §6
# MDA-MB-435 = assay: Growth inhibition of human MDA-MB-435 cells; how it was run: as §2
# UACC-62 = assay: Growth inhibition of human UACC62 cells; how it was run: as §4
# OVCAR-5 = assay: Growth inhibition of human OVCAR5 cells assessed as cell growth at 10 uM relative to untreated control; settings: read-out: Activity; how it was run: as §1
# HCT-116 = assay: Growth inhibition of human HCT116 cells; how it was run: as §5
# HCT-15 = assay: Growth inhibition of human HCT15 cells assessed as cell growth at 10 uM relative to untreated control; settings: read-out: Activity; how it was run: as §6
# OVCAR-3 [24] = assay: Growth inhibition of human OVCAR3 cells; how it was run: as §2
# HCC 2998 [25] = assay: Growth inhibition of human HCC2998 cells; how it was run: as §5
# SN12C = assay: Growth inhibition of human SN12C cells; how it was run: as §4
# [26] = Growth inhibition of human RPMI8266 cells; how it was run: as §2
# NCI-H23 = assay: Growth inhibition of human NCI-H23 cells; how it was run: as §2
# SK-MEL-28 = assay: Growth inhibition of human SK-MEL-28 cells assessed as cell growth at 10 uM relative to untreated control; settings: read-out: Activity; how it was run: as §1
# UO-31 [27] = assay: Growth inhibition of human UO31 cells; how it was run: as §4
# COLO 205 = assay: Growth inhibition of human COLO205 cells assessed as cell growth at 10 uM relative to untreated control; settings: read-out: Activity; how it was run: as §6
# [28] = Growth inhibition of human Hs 578T cells; how it was run: as §5
# HCC 2998 [29] = assay: Growth inhibition of human HCC2998 cells assessed as cell growth at 10 uM relative to untreated control; settings: read-out: Activity; how it was run: as §6
# Malme-3M [30] = assay: Growth inhibition of human MALME-3M cells assessed as cell growth at 10 uM relative to untreated control; settings: read-out: Activity; how it was run: as §6
structure (smiles),measurement,setting,value
N=C1c2nc3n(c2C(=O)c2nc4n(c21)CCCC4)CCCC3,growth at 10 µM,NCI-H322M [1],27.7%
same,GI50,SK-MEL-5,1200 nM
same,GI50,MOLT-4 [2],38900 nM
same,growth at 10 µM,TK-10,128%
same,growth at 10 µM,SNB-75 [3],-97%
same,growth at 10 µM,SK-MEL-2 [4],82.7%
same,GI50,SK-MEL-2 [5],38000 nM
same,GI50,SNB-75 [6],2190 nM
same,growth at 10 µM,SF-268,71.3%
same,GI50,OVCAR-4,34700 nM
same,growth at 10 µM,SF-295 [7],-85.7%
same,GI50,Malme-3M [8],1860 nM
same,GI50,SF-539 [9],2570 nM
same,GI50,HOP-92,43700 nM
same,GI50,NCI-H460 [10],1620 nM
same,growth at 10 µM,SK-OV-3,95%
same,growth at 10 µM,NCI-H460 [11],4.62%
same,growth at 10 µM,HT-29 [12],-13.7%
same,growth at 10 µM,OVCAR-3 [13],98.4%
same,growth at 10 µM,CCRF-CEM [14],92.9%
same,GI50,T47D,17400 nM
same,GI50,OVCAR-8,31600 nM
same,growth at 10 µM,SNB-19 [15],30%
same,GI50,PC-3,100000 nM
same,growth at 10 µM,MOLT-4 [16],85.4%
same,GI50,A549,2040 nM
same,GI50,SNB-19 [17],2570 nM
same,GI50,IGROV-1,42700 nM
same,GI50,M14,1780 nM
same,GI50,HT-29 [18],2750 nM
same,GI50,HOP-62,2450 nM
same,GI50,CCRF-CEM [19],49000 nM
same,GI50,NCI-H322M [20],1700 nM
same,growth at 10 µM,RXF 393,94.8%
same,growth at 10 µM,UO-31 [21],46.9%
same,GI50,SF-295 [22],1740 nM
same,growth at 10 µM,MDA-MB-231,82.6%
same,growth at 10 µM,SF-539 [23],-21.7%
same,growth at 10 µM,KM12,66.7%
same,GI50,MDA-MB-435,245 nM
same,GI50,UACC-62,1740 nM
same,growth at 10 µM,OVCAR-5,-57.8%
same,GI50,HCT-116,19500 nM
same,growth at 10 µM,HCT-15,6.18%
same,GI50,OVCAR-3 [24],20400 nM
same,GI50,HCC 2998 [25],4790 nM
same,GI50,SN12C,1700 nM
same,GI50,[26],25700 nM
same,GI50,NCI-H23,1380 nM
same,growth at 10 µM,SK-MEL-28,-67.2%
same,GI50,UO-31 [27],2340 nM
same,growth at 10 µM,COLO 205,-88.6%
same,GI50,[28],2190 nM
same,growth at 10 µM,HCC 2998 [29],87.3%
O=C1c2nc3n(c2C(=O)c2nc4n(c21)CCCC4)CCCC3,growth at 10 µM,NCI-H322M [1],106%
same,growth at 10 µM,TK-10,100%
same,growth at 10 µM,SNB-75 [3],97%
same,growth at 10 µM,SK-MEL-2 [4],108%
same,growth at 10 µM,SF-268,92.3%
same,growth at 10 µM,SF-295 [7],87.9%
same,growth at 10 µM,Malme-3M [30],79.6%
same,growth at 10 µM,SK-OV-3,102%
same,growth at 10 µM,NCI-H460 [11],95%
same,growth at 10 µM,HT-29 [12],104%
same,growth at 10 µM,OVCAR-3 [13],97%
same,growth at 10 µM,CCRF-CEM [14],103%
same,growth at 10 µM,SNB-19 [15],98.6%
same,growth at 10 µM,MOLT-4 [16],111%
same,growth at 10 µM,RXF 393,107%
same,growth at 10 µM,UO-31 [21],90.9%
same,growth at 10 µM,MDA-MB-231,96.8%
same,growth at 10 µM,SF-539 [23],121%
same,growth at 10 µM,KM12,92.1%
same,growth at 10 µM,OVCAR-5,110%
same,growth at 10 µM,HCT-15,103%
same,growth at 10 µM,SK-MEL-28,118%
same,growth at 10 µM,COLO 205,116%
same,growth at 10 µM,HCC 2998 [29],88.3%
